Assay results: ChEMBL document CHEMBL3632546 (Eur J Med Chem, 2015)
Calls of active or inactive are those of the source. The calls are words filed in the database; no cut-off is given here.

Target: T1, Renin (Homo sapiens, UniProt P00797)
T1 sequence (P00797 whole entry): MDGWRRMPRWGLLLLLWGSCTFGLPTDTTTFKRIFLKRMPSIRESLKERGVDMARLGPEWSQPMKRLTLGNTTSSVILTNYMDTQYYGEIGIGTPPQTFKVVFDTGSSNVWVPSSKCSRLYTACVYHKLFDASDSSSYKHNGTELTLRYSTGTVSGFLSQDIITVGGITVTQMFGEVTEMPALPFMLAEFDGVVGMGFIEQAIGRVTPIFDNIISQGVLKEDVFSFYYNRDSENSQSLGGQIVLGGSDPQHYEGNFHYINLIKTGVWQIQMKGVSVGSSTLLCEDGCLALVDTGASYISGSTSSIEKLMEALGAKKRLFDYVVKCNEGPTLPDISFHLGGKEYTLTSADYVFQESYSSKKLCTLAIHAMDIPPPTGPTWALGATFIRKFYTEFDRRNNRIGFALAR
Test: Inhibition of human recombinant renin preincubated for 30 mins followed by substrate addition measured after 15 mins by fluorescence analysis
In short: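 Fluorogenic renin kit (Ex/Em 490/520 nm). Reaction started with pre-warmed renin substrate (20 µM solution) and run 15 min at 37 °C. RFU read with substrate-only wells as background. Vehicle, buffer and peptide inhibitor (10 µM solution) controls included.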

IC50	SMILES
17.1 nM	CCCCCCc1cn(CC(C)(C)CNC(=O)[C@@H](C[C@H](O)[C@@H](N)C[C@H](Cc2ccc(OC)c(OCCCOC)c2)C(C)C)C(C)C)nn1
11.2 nM	COCCCOc1cc(C[C@@H](C[C@H](N)[C@@H](O)C[C@H](C(=O)NCC(C)(C)Cc2ccc3ccccc3c2)C(C)C)C(C)C)ccc1OC
2.1 nM	CCN(CC)Cc1cn(CC(C)(C)CNC(=O)[C@@H](C[C@H](O)[C@@H](N)C[C@H](Cc2ccc(OC)c(OCCCOC)c2)C(C)C)C(C)C)nn1
11 nM	COCCCOc1cc(C[C@@H](C[C@H](N)[C@@H](O)C[C@H](C(=O)NCCc2ccc3c(c2)OCO3)C(C)C)C(C)C)ccc1OC
30 nM	COCCCOc1cc(C[C@@H](C[C@H](N)[C@@H](O)C[C@H](C(=O)N[C@H](C)c2ccc(Cl)cc2)C(C)C)C(C)C)ccc1OC
1.9 nM	COCCCOc1cc(C[C@@H](C[C@H](N)[C@@H](O)C[C@H](C(=O)NCC(C)(C)Cn2cc(CN(C)C)nn2)C(C)C)C(C)C)ccc1OC
34 nM	COCCCOc1cc(C[C@@H](C[C@H](N)[C@@H](O)C[C@H](C(=O)NCC(C)(C)Cc2ccccc2)C(C)C)C(C)C)ccc1OC
1.1 nM	COCCCOc1cc(C[C@@H](C[C@H](N)[C@@H](O)C[C@H](C(=O)NCC(C)(C)Cn2cc(C(C)O)nn2)C(C)C)C(C)C)ccc1OC (stereo partly drawn)
7 nM	COCCCOc1cc(C[C@@H](C[C@H](N)[C@@H](O)C[C@H](C(=O)NCC(C)(C)Cn2cc(C(C)(C)C)nn2)C(C)C)C(C)C)ccc1OC
16.1 nM	COCCCOc1cc(C[C@@H](C[C@H](N)[C@@H](O)C[C@H](C(=O)NCC(C)(C)Cc2c(F)cccc2F)C(C)C)C(C)C)ccc1OC
8.5 nM	COCCCOc1cc(C[C@@H](C[C@H](N)[C@@H](O)C[C@H](C(=O)NCC(C)(C)CCOc2ccccc2)C(C)C)C(C)C)ccc1OC
2.2 nM	COCCCOc1cc(C[C@@H](C[C@H](N)[C@@H](O)C[C@H](C(=O)NCC(C)(C)Cc2cccnc2)C(C)C)C(C)C)ccc1OC
1.1 nM	COCCCOc1cc(C[C@@H](C[C@H](N)[C@@H](O)C[C@H](C(=O)NCC(C)(C)Cn2cc(CN3CCOCC3)nn2)C(C)C)C(C)C)ccc1OC
27.7 nM	COCCCOc1cc(C[C@@H](C[C@H](N)[C@@H](O)C[C@H](C(=O)NCCc2ccccc2Cl)C(C)C)C(C)C)ccc1OC
12.4 nM	COCCCOc1cc(C[C@@H](C[C@H](N)[C@@H](O)C[C@H](C(=O)NCC(C)(C)Cc2cc(F)ccc2F)C(C)C)C(C)C)ccc1OC
1.6 nM	COCCCOc1cc(C[C@@H](C[C@H](N)[C@@H](O)C[C@H](C(=O)NCC(C)(C)Cn2cc(C3CC3)nn2)C(C)C)C(C)C)ccc1OC
15.2 nM	COCCCOc1cc(C[C@@H](C[C@H](N)[C@@H](O)C[C@H](C(=O)N[C@@H](C)c2ccc(Cl)cc2)C(C)C)C(C)C)ccc1OC
1.5 nM	COCCCOc1cc(C[C@@H](C[C@H](N)[C@@H](O)C[C@H](C(=O)NCC(C)(C)Cc2ccncc2)C(C)C)C(C)C)ccc1OC
1 nM	COCCCOc1cc(C[C@@H](C[C@H](N)[C@@H](O)C[C@H](C(=O)NCC(C)(C)Cn2cc(CN3CCCCC3)nn2)C(C)C)C(C)C)ccc1OC
13.4 nM	COCCCOc1cc(C[C@@H](C[C@H](N)[C@@H](O)C[C@H](C(=O)NCC(C)(C)Cc2ccc(OC(F)(F)F)cc2)C(C)C)C(C)C)ccc1OC

IC50	SMILES
33.7 nM	COCCCOc1cc(C[C@@H](C[C@H](N)[C@@H](O)C[C@H](C(=O)N[C@H](C)c2ccc(Br)cc2)C(C)C)C(C)C)ccc1OC
9.8 nM	COCCCOc1cc(C[C@@H](C[C@H](N)[C@@H](O)C[C@H](C(=O)NCC(C)(C)Cc2cccc(Cl)c2)C(C)C)C(C)C)ccc1OC
7.2 nM	COCCCOc1cc(C[C@@H](C[C@H](N)[C@@H](O)C[C@H](C(=O)NCCc2cccc(OC)c2)C(C)C)C(C)C)ccc1OC
15.5 nM	COCCCOc1cc(C[C@@H](C[C@H](N)[C@@H](O)C[C@H](C(=O)NCC(C)(C)CC2CCCCC2)C(C)C)C(C)C)ccc1OC
5 nM	COCCCOc1cc(C[C@@H](C[C@H](N)[C@@H](O)C[C@H](C(=O)NCC(C)(C)Cn2cc(-c3ccccc3)nn2)C(C)C)C(C)C)ccc1OC
5.8 nM	CCCCc1cn(CC(C)(C)CNC(=O)[C@@H](C[C@H](O)[C@@H](N)C[C@H](Cc2ccc(OC)c(OCCCOC)c2)C(C)C)C(C)C)nn1
10.2 nM	COCCCOc1cc(C[C@@H](C[C@H](N)[C@@H](O)C[C@H](C(=O)NCC(C)(C)Cc2ccc(OC)cc2)C(C)C)C(C)C)ccc1OC
13.1 nM	COCCCOc1cc(C[C@@H](C[C@H](N)[C@@H](O)C[C@H](C(=O)NCC(C)(C)Cn2cc(-c3ccc(C)cc3)nn2)C(C)C)C(C)C)ccc1OC
9.2 nM	COCCCOc1cc(C[C@@H](C[C@H](N)[C@@H](O)C[C@H](C(=O)NCC(C)(C)Cc2ccccc2F)C(C)C)C(C)C)ccc1OC
12.3 nM	COCCCOc1cc(C[C@@H](C[C@H](N)[C@@H](O)C[C@H](C(=O)NCC(C)(C)Cc2cccc(OC)c2)C(C)C)C(C)C)ccc1OC
1.8 nM	COCCCOc1cc(C[C@@H](C[C@H](N)[C@@H](O)C[C@H](C(=O)NCC(C)(C)CCN2CCOCC2)C(C)C)C(C)C)ccc1OC
5.2 nM	COCCCOc1cc(C[C@@H](C[C@H](N)[C@@H](O)C[C@H](C(=O)NCC(C)(C)Cn2cc(C3(O)CCCC3)nn2)C(C)C)C(C)C)ccc1OC
0.9 nM	COCCCOc1cc(C[C@@H](C[C@H](N)[C@@H](O)C[C@H](C(=O)NCC(C)(C)Cn2cc(CO)nn2)C(C)C)C(C)C)ccc1OC
9.8 nM	COCCCOc1cc(C[C@@H](C[C@H](N)[C@@H](O)C[C@H](C(=O)NCC(C)(C)Cc2cccc(F)c2)C(C)C)C(C)C)ccc1OC
2.7 nM	COCCCOc1cc(C[C@@H](C[C@H](N)[C@@H](O)C[C@H](C(=O)NCC(C)(C)Cn2cc(CN(C(C)C)C(C)C)nn2)C(C)C)C(C)C)ccc1OC
1.5 nM	COCCCOc1cc(C[C@@H](C[C@H](N)[C@@H](O)C[C@H](C(=O)NCC(C)(C)Cn2cc(-c3ccccn3)nn2)C(C)C)C(C)C)ccc1OC
20.9 nM	COCCCOc1cc(C[C@@H](C[C@H](N)[C@@H](O)C[C@H](C(=O)N[C@@H](C)c2ccc(Br)cc2)C(C)C)C(C)C)ccc1OC
0.7 nM	COCCCOc1cc(C[C@@H](C[C@H](N)[C@@H](O)C[C@H](C(=O)NCC(C)(C)Cn2cc(CCO)nn2)C(C)C)C(C)C)ccc1OC.Cl
2 nM	COCCCOc1cc(C[C@@H](C[C@H](N)[C@@H](O)C[C@H](C(=O)NCC(C)(C)Cn2ccnn2)C(C)C)C(C)C)ccc1OC
2.6 nM	COCCCOc1cc(C[C@@H](C[C@H](N)[C@@H](O)C[C@H](C(=O)NCCc2ccccn2)C(C)C)C(C)C)ccc1OC

Test system: Mus musculus
Test: Antihypersensitive activity in double transgenic hypertensive mouse harboring human angiotensinogen and human renin genes assessed as reduction of mean arterial blood pressure at 17 to 34 umol/kg, po monitored 24 hrs post dose
Type: functional, organism-based

SMILES	Activity
COCCCOc1cc(C[C@@H](C[C@H](N)[C@@H](O)C[C@H](C(=O)NCC(C)(C)Cn2cc(CCO)nn2)C(C)C)C(C)C)ccc1OC.Cl	Active

Target: T2, Cathepsin E (Homo sapiens) (UniProt P14091)
T2 sequence (whole entry): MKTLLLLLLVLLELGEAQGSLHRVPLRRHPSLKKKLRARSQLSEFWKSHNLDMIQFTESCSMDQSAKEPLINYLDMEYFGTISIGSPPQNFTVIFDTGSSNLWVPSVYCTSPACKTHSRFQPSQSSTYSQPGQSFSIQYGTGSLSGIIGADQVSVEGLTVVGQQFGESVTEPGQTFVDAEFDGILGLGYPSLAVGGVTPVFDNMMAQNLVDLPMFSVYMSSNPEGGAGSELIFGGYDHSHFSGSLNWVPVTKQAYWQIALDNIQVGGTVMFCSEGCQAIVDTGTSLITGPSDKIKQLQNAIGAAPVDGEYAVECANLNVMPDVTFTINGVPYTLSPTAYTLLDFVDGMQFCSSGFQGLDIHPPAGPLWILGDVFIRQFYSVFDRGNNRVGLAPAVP
Test: Inhibition of human recombinant cathepsin E preincubated for 30 mins followed by substrate addition measured after 15 mins by fluorescence analysis

inhibition	SMILES
inactive	COCCCOc1cc(C[C@@H](C[C@H](N)[C@@H](O)C[C@H](C(=O)NCC(C)(C)Cn2cc(CCO)nn2)C(C)C)C(C)C)ccc1OC.Cl

Test system: Mus musculus
Test: Antihypersensitive activity in double transgenic hypertensive mouse harboring human angiotensinogen and human renin genes assessed as reduction of mean arterial blood pressure at 8.5 umol/kg, po monitored 24 hrs post dose
Type: functional, organism-based

SMILES	Activity
COCCCOc1cc(C[C@@H](C[C@H](N)[C@@H](O)C[C@H](C(=O)NCC(C)(C)C(N)=O)C(C)C)C(C)C)ccc1OC	Active
COCCCOc1cc(C[C@@H](C[C@H](N)[C@@H](O)C[C@H](C(=O)NCC(C)(C)Cn2cc(CCO)nn2)C(C)C)C(C)C)ccc1OC.Cl	Active

Test system: Mus musculus
Test: Antihypersensitive activity in po dosed double transgenic hypertensive mouse harboring human angiotensinogen and human renin genes assessed as reduction of mean arterial blood pressure monitored 24 hrs post dose
Type: functional, organism-based

SMILES	Activity
COCCCOc1cc(C[C@@H](C[C@H](N)[C@@H](O)C[C@H](C(=O)NCC(C)(C)Cn2cc(CCO)nn2)C(C)C)C(C)C)ccc1OC.Cl	Dose-dependent effect

Test system: Mus musculus
Test: Antihypersensitive activity in po dosed double transgenic hypertensive mouse harboring human angiotensinogen and human renin genes assessed as maximum reduction of mean arterial blood pressure monitored 24 hrs post dose
Type: functional

SMILES	Activity
COCCCOc1cc(C[C@@H](C[C@H](N)[C@@H](O)C[C@H](C(=O)NCC(C)(C)Cn2cc(CCO)nn2)C(C)C)C(C)C)ccc1OC.Cl	40 mmHg

Test system: Mus musculus
Test: Antihypersensitive activity in po dosed double transgenic hypertensive mouse harboring human angiotensinogen and human renin genes assessed as time duration for sustained reduction of mean arterial blood pressure monitored 24 hrs post dose
Type: functional

SMILES	Time
COCCCOc1cc(C[C@@H](C[C@H](N)[C@@H](O)C[C@H](C(=O)NCC(C)(C)Cn2cc(CCO)nn2)C(C)C)C(C)C)ccc1OC.Cl	14 h

Target: Cathepsin D (Homo sapiens) (UniProt P07339)
Sequence (P07339 65-162 limits assumed): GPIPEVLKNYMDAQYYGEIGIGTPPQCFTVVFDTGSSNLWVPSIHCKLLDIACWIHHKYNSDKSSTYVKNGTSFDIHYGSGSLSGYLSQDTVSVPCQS
Sequence (P07339 169-412 limits assumed): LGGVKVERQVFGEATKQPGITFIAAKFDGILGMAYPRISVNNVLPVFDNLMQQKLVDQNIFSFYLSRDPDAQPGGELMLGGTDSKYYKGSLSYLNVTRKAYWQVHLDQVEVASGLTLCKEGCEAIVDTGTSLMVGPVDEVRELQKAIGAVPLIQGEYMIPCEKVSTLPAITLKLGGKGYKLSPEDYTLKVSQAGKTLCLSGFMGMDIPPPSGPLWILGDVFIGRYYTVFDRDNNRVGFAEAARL
Test: Inhibition of human recombinant cathepsin D preincubated for 30 mins followed by substrate addition measured after 15 mins by fluorescence analysis

inhibition	SMILES
inactive	COCCCOc1cc(C[C@@H](C[C@H](N)[C@@H](O)C[C@H](C(=O)NCC(C)(C)Cn2cc(CCO)nn2)C(C)C)C(C)C)ccc1OC.Cl
